In PMC6099226 (Diabetes, Obesity & Metabolism, 2018):

Experiments:
Format in all cases: in vivo, human
[1] = Semaglutide exposure: average steady-state concentration; details: mean Cavg at steady state
How it was run: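 Plasma samples were taken 4–5 times per participant, at weeks 4, 8, 16 and 30, plus week 56 except in SUSTAIN 1. Assay was validated LC-MS/MS with LLOQ 0.729 nmol/L; samples below it were excluded. Average steady-state concentration at the randomized once-weekly subcutaneous maintenance dose was derived from individual clearance estimates of a population-PK analysis.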

adults with T2DM [2] = test: Exposure-response analysis of elevated serum calcitonin
How it was run: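 Serum calcitonin was measured by chemiluminescent immunometric assay (range 2.0–2000 pg/mL). Only participants with normal baseline values and post-baseline data were included, without imputation. The proportion with elevated calcitonin at any time until end-of-treatment was plotted with 95% CI against Cavg quantiles, with placebo at zero exposure. A covariate-adjusted exposure-response model was fitted.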

adults with T2DM [3] = details: semaglutide 0.5 and 1.0 mg
adults with T2DM [4] = test: Analysis of GI AEs
How it was run: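 Adults with T2DM from four phase III trials received once-weekly subcutaneous injections, escalated every 4 weeks (0.25, 0.5, 1.0 mg). Nausea reports were counted from baseline to week 30. Proportions were plotted against time by dose, with each dose split into high/low exposure halves by Cavg at the maintenance dose. Logistic regression adjusted for trial, sex, age group, escalation regimen and Japanese race. LOCF and completer sensitivity analyses were run.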

CC[C@H](C)[C@H](NC(=O)[C@H](Cc1ccccc1)NC(=O)[C@H](CCC(=O)O)NC(=O)[C@H](CCCCNC(=O)COCCOCCNC(=O)COCCOCCNC(=O)CC[C@H](NC(=O)CCCCCCCCCCCCCCCCC(=O)O)C(=O)O)NC(=O)[C@H](C)NC(=O)[C@H](C)NC(=O)[C@H](CCC(N)=O)NC(=O)CNC(=O)[C@H](CCC(=O)O)NC(=O)[C@H](CC(C)C)NC(=O)[C@H](Cc1ccc(O)cc1)NC(=O)[C@H](CO)NC(=O)[C@H](CO)NC(=O)[C@@H](NC(=O)[C@H](CC(=O)O)NC(=O)[C@H](CO)NC(=O)[C@@H](NC(=O)[C@H](Cc1ccccc1)NC(=O)[C@@H](NC(=O)CNC(=O)[C@H](CCC(=O)O)NC(=O)C(C)(C)NC(=O)[C@@H](N)Cc1cnc[nH]1)[C@@H](C)O)[C@@H](C)O)C(C)C)C(=O)N[C@@H](C)C(=O)N[C@@H](Cc1c[nH]c2ccccc12)C(=O)N[C@@H](CC(C)C)C(=O)N[C@H](C(=O)N[C@@H](CCCNC(=N)N)C(=O)NCC(=O)N[C@@H](CCCNC(=N)N)C(=O)NCC(=O)O)C(C)C [semaglutide]
Semaglutide exposure ([1]; All men, dose 0.5 mg once weekly): 15.0 nmol/L | Semaglutide exposure ([1]; All men, dose 1.0 mg once weekly): 29.9 nmol/L | Semaglutide exposure ([1]; All participants, dose 0.5 mg once weekly): 15.3 nmol/L | Semaglutide exposure ([1]; All participants, dose 1.0 mg once weekly): 30.6 nmol/L | Semaglutide exposure ([1]; All women, dose 0.5 mg once weekly): 15.9 nmol/L | Semaglutide exposure ([1]; All women, dose 1.0 mg once weekly): 31.7 nmol/L | proportion of participants with serum calcitonin concentrations above the reference ranges (adults with T2DM [2]; any time after baseline until end‐of‐treatment, 36 of 1395 participants, placebo data included in the analysis): 2.6% | dependence of elevated calcitonin levels on exposure (adults with T2DM [2]; range of exposures achieved with 0.5 and 1.0 mg, no effect vs placebo): independent of exposure | increase from baseline to end‐of‐trial in mean resting pulse rate (adults with T2DM [3]): 2−4 bpm | proportion of participants reporting nausea (adults with T2DM [4]; during the first 4 weeks, also for participants with high exposure): < 7% | concentration of semaglutide estimated to be tolerated without nausea by 95% of participants (adults with T2DM [4]; week 1): < 5 nM | concentration of semaglutide estimated to be tolerated without nausea by 95% of participants (adults with T2DM [4]; week 30): > 30 nM
